In ChEMBL document CHEMBL1131147, “7-Arylidenenaltrexones as selective delta1 opioid receptor antagonists” (J Med Chem, 1998):

Assays:
[1] = molecular target: Kappa-type opioid receptor (Cavia porcellus) (UniProt P41144); assay: Inhibition of ethylketazocine binding to Opioid receptor kappa 1 of guinea pig ileal longitudinal muscle
Method in brief: (§1)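 Electrically stimulated smooth muscle: guinea pig ileal longitudinal muscle with morphine or ethylketazocine, mouse vas deferens with DADLE. Antagonist 100 nM incubated 15 min (30 min in footnoted cases) before agonist. IC50 ratio = agonist IC50 with antagonist divided by control IC50 in the same preparation; mean ± SEM, n shown.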

[2] = Relative affinity for delta and mu receptors
Method in brief: (§2)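 Selectivity ratio = DADLE IC50 ratio (MVD) divided by morphine or EK IC50 ratio (GPI), with 100 nM antagonist. Where an IC50 ratio was below or near unity, a value of 1 was used.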

[3] = molecular target: Mu-type opioid receptor (Cavia porcellus) (UniProt P97266); assay: Inhibition of morphine binding to Opioid receptor mu 1 of guinea pig ileal longitudinal muscle; method in brief: as §1
Sequence of Mu-type opioid receptor (Cavia porcellus) (P97266 whole entry): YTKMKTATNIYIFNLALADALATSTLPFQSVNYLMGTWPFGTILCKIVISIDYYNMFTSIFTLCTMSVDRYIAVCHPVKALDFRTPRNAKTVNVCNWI

[4] = molecular target: Delta-type opioid receptor (Mus musculus) (UniProt P32300); assay: Inhibition of DADLE binding to Opioid receptor delta 1 of mouse vas deferens; method in brief: as §1
Sequence of Delta-type opioid receptor (Mus musculus) (P32300 whole entry): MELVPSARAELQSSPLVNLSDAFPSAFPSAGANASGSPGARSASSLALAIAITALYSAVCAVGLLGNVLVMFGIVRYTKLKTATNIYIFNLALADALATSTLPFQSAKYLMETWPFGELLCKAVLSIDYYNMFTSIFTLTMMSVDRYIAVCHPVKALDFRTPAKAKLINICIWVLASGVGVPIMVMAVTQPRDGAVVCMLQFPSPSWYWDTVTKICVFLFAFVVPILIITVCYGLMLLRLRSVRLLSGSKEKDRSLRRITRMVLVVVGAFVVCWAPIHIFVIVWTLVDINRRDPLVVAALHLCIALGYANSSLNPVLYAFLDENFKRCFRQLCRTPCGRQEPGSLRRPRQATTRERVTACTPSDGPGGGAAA

[5] = Relative affinity for delta and kappa receptors; method in brief: as §2
[6] = molecular target: Kappa-type opioid receptor (Mus musculus) (UniProt P33534); assay: Antagonism of antinociceptive effect of U-50,488 against kOpioid receptor kappa 1 in male ICR mice at a sc dose of 16 umol/kg; format: functional, organism-based
Sequence of Kappa-type opioid receptor (Mus musculus) (P33534 whole entry): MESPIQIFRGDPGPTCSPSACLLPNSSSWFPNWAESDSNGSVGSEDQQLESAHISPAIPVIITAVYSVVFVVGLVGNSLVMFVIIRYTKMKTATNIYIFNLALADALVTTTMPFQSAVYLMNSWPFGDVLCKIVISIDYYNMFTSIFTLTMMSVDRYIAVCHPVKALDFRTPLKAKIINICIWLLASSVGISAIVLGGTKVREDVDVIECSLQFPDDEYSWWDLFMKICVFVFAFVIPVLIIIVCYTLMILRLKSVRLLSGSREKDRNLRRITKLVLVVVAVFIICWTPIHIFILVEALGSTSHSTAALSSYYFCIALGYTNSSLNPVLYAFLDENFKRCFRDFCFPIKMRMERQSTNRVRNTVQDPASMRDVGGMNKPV
Method in brief: (§3)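 Male ICR mice, tail-flick antinociception. Antagonist given sc at the stated dose (µmol/kg), pretreatment timed so peak antagonism coincides with the agonist's peak antinociceptive response. Agonists: DPDPE (δ1), DSLET (δ2), morphine (µ), U50488 (κ). ED50 ratio = agonist ED50 with sc antagonist divided by control ED50, with 95% confidence limits.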

[7] = molecular target: Delta-type opioid receptor (Mus musculus) (UniProt P32300); assay: Antagonism of antinociceptive effect of DPDPE against delta 1 opioid receptor in male ICR mice at a sc dose of 16 umol/kg; format: functional, organism-based; method in brief: as §3
[8] = molecular target: Delta-type opioid receptor (Mus musculus) (UniProt P32300); assay: Antagonism of antinociceptive effect of DSLET against delta 2 opioid receptor in male ICR mice at a sc dose of 16 umol/kg; format: functional, organism-based; method in brief: as §3
[9] = molecular target: Mu-type opioid receptor (Mus musculus) (UniProt P42866); assay: Antagonism of antinociceptive effect of morphine against Opioid receptor mu 1 in male ICR mice at a sc dose of 5 umol/kg.; format: functional, organism-based; method in brief: as §3
Sequence of Mu-type opioid receptor (Mus musculus) (P42866 whole entry): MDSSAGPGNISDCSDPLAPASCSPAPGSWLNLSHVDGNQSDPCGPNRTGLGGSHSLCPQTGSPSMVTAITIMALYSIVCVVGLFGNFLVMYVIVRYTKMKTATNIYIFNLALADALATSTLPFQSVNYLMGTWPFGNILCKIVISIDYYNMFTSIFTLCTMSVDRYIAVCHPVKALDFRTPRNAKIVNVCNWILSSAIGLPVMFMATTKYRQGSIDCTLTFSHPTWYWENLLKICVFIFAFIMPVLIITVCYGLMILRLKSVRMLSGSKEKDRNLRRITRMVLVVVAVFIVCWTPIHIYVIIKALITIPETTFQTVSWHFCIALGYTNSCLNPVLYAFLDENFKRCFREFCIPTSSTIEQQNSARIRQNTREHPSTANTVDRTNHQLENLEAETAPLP

[10] = molecular target: Mu-type opioid receptor (Mus musculus) (UniProt P42866); assay: Antagonism of antinociceptive effect of morphine against Opioid receptor mu 1 in male ICR mice at a sc dose of 16 umol/kg; format: functional, organism-based; method in brief: as §3
[11] = molecular target: Delta-type opioid receptor (Mus musculus) (UniProt P32300); assay: Antagonism of antinociceptive effect of DSLET against delta 2 opioid receptor in male ICR mice at a sc dose of 5 umol/kg; format: functional, organism-based; method in brief: as §3
[12] = molecular target: Delta-type opioid receptor (Mus musculus) (UniProt P32300); assay: Antagonism of antinociceptive effect of DPDPE against delta 1 opioid receptor in male ICR mice at a sc dose of 5 umol/kg; format: functional, organism-based; method in brief: as §3
[13] = molecular target: Kappa-type opioid receptor (Mus musculus) (UniProt P33534); assay: Antagonism of antinociceptive effect of U-50,488 against kOpioid receptor kappa 1 in male ICR mice at a sc dose of 5 umol/kg; format: functional, organism-based; method in brief: as §3
[14] = molecular target: Kappa-type opioid receptor (Mus musculus) (UniProt P33534); assay: Antagonism of antinociceptive effect of U-50,488 against Opioid receptor kappa 1 in male ICR mice at a sc dose of 16 umol/kg; format: functional, organism-based; method in brief: as §3
[15] = molecular target: Kappa-type opioid receptor (Mus musculus) (UniProt P33534); assay: Antagonism of antinociceptive effect of U-50,488 against Opioid receptor kappa 1 in male ICR mice at a sc dose of 5 umol/kg; format: functional, organism-based; method in brief: as §3
[16] = molecular target: Mu-type opioid receptor (Mus musculus) (UniProt P42866); assay: Antagonism of antinociceptive effect of morphine against Opioid receptor mu 1 in male ICR mice at a sc dose of 5 umol/kg; format: functional, organism-based; method in brief: as §3

Sequence of Kappa-type opioid receptor (Cavia porcellus) (P41144 whole entry): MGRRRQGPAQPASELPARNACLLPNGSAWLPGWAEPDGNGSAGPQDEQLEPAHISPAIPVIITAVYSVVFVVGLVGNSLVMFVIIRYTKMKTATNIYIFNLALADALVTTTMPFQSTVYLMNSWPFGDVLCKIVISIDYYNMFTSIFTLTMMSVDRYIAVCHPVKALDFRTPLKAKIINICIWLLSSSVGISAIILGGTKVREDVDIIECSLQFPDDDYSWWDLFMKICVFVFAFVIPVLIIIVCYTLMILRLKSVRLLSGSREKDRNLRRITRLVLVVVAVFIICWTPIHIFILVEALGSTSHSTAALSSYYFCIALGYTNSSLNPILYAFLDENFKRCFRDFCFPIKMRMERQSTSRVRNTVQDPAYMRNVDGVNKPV

Compound	IC50 ratio [1]	Selectivity ratio [2]	IC50 ratio [3]	IC50 ratio [4]	Selectivity ratio [5]	ED50 ratio [6]	ED50 ratio [7]	ED50 ratio [8]	ED50 ratio [9]	ED50 ratio [10]	ED50 ratio [11]	ED50 ratio [12]	ED50 ratio [13]	ED50 ratio [14]	ED50 ratio [15]	ED50 ratio [16]
COC(=O)c1ccc(/C=C2/C[C@@]3(O)C4Cc5ccc(O)c6c5C3(CCN4CC3CC3)[C@@H](O6)C2=O)cc1 (stereo not given in full)	0.62	3.8	3.81	14.6	14.6	–	–	–	–	–	–	–	–	–	–	–
COc1ccccc1/C=C1/C[C@@]2(O)C3Cc4ccc(O)c5c4C2(CCN3CC2CC2)[C@@H](O5)C1=O (stereo not given in full)	1.05	14.1	8.49	120	120	0.84	11.1	6.8	1.03	5.8	0.8	2	0.47	–	–	–
COc1cccc(/C=C2/C[C@@]3(O)C4Cc5ccc(O)c6c5C3(CCN4CC3CC3)[C@@H](O6)C2=O)c1 (stereo not given in full)	0.95	2.8	6.44	18	18	–	–	–	–	–	–	–	–	–	–	–
O=C1/C(=C\c2ccc([N+](=O)[O-])cc2)C[C@@]2(O)C3Cc4ccc(O)c5c4C2(CCN3CC2CC2)[C@H]1O5 (stereo not given in full)	1.07	0.4	4.42	1.9	1.9	–	–	–	–	–	–	–	–	–	–	–
O=C1/C(=C\c2ccccc2F)C[C@@]2(O)C3Cc4ccc(O)c5c4C2(CCN3CC2CC2)[C@H]1O5 (stereo not given in full)	1.65	4.4	3.86	17	10.3	–	–	–	–	–	–	–	–	–	–	–
O=C1/C(=C\c2cccc(F)c2)C[C@@]2(O)C3Cc4ccc(O)c5c4C2(CCN3CC2CC2)[C@H]1O5 (stereo not given in full)	1.26	2.1	7.83	16.3	12.9	–	–	–	–	–	–	–	–	–	–	–
O=C1/C(=C\c2ccccc2Cl)C[C@@]2(O)C3Cc4ccc(O)c5c4C2(CCN3CC2CC2)[C@H]1O5 (stereo not given in full)	0.85	130	1.34	130	130	–	11.4	7.2	–	7.1	0.87	3.7	–	0.9	0.73	0.53
O=C1/C(=C\c2ccc(-c3cccc4ccccc34)cc2)C[C@@]2(O)C3Cc4ccc(O)c5c4C2(CCN3CC2CC2)[C@H]1O5 (stereo not given in full)	1.85	10.3	1.23	12.7	6.9	–	–	–	–	–	–	–	–	–	–	–
O=C1/C(=C\c2cccc([N+](=O)[O-])c2)C[C@@]2(O)C3Cc4ccc(O)c5c4C2(CCN3CC2CC2)[C@H]1O5 (stereo not given in full)	0.5	5.2	1.15	5.18	5.2	–	–	–	–	–	–	–	–	–	–	–
O=C1/C(=C\c2ccccc2)C[C@@]2(O)[C@H]3Cc4ccc(O)c5c4[C@@]2(CCN3CC2CC2)[C@H]1O5	2	2.7	13.1	35	17.5	–	16.8	9.6	–	5.7	–	–	–	1.8	–	–
COc1ccc(/C=C2/C[C@@]3(O)C4Cc5ccc(O)c6c5C3(CCN4CC3CC3)[C@@H](O6)C2=O)cc1 (stereo not given in full)	0.92	1.5	3.75	5.52	5.5	–	–	–	–	–	–	–	–	–	–	–
O=C1/C(=C\c2ccc(F)cc2)C[C@@]2(O)C3Cc4ccc(O)c5c4C2(CCN3CC2CC2)[C@H]1O5 (stereo not given in full)	1.86	0.9	2.23	2.01	1.1	–	–	–	–	–	–	–	–	–	–	–
Cc1ccc(/C=C2/C[C@@]3(O)C4Cc5ccc(O)c6c5C3(CCN4CC3CC3)[C@@H](O6)C2=O)cc1 (stereo not given in full)	2.45	3.2	7.05	22.3	9.1	–	–	–	–	–	–	–	–	–	–	–
O=C1/C(=C\c2ccc(-c3ccc4ccccc4c3)cc2)C[C@@]2(O)C3Cc4ccc(O)c5c4C2(CCN3CC2CC2)[C@H]1O5 (stereo not given in full)	1.07	3.5	3.32	11.6	11.6	–	–	–	–	–	–	–	–	–	–	–
